Measurements taken from ChEMBL document CHEMBL5154895, “Mechanistic Studies and In Vivo Efficacy of an Oxadiazole-Containing Antibiotic” (J Med Chem, 2022).
Converted amounts (≈) assume the structure as drawn. The source made the active and inactive calls. The calls are words filed in the database; no cut-off is given here.

Experiments:
Staphylococcus aureus [1] = assay: Downregulation of EsaA protein expression in Staphylococcus aureus assessed as log2 of fold change in protein level measured after 2 hrs by LC-MS/MS analysis relative to control; assay type: functional
In short: (§1)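 S. aureus ATCC 25923 at OD600 0.6 was treated with compound or DMSO for 2 h at 37 °C, normalised to OD600 1.1, and washed in PBS. Cells were pressure-lysed in 100 mM ammonium bicarbonate, then acetone-precipitated, reduced with DTT, alkylated with iodoacetamide, and digested with trypsin/Lys-C. Peptides were desalted and run on LC-MS/MS. Label-free quantitation used proteins present in all 3 samples, filtered at p<0.05 against DMSO.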

Staphylococcus aureus [2] = assay: Upregulation of siderophore biosynthesis protein SbnE expression in Staphylococcus aureus measured after 2 hrs by LC-MS/MS analysis; assay type: functional
In short: (§2)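 S. aureus ATCC 25923 at OD600 0.6 exposed to compound or DMSO control for 2 h at 37°C, normalized to OD600 1.1 and PBS-washed. Cells were pressure-cycling lysed in 100 mM ammonium bicarbonate, and 50 μg protein was acetone-precipitated, reduced and alkylated, then Trypsin/Lys-C digested and C18-desalted. About 1 μg peptides went to LC-MS/MS. Label-free quantitation kept proteins present in all 3 samples, filtered at p <0.05.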

Staphylococcus aureus [3] = assay: Downregulation of multifunctional 2,3-cyclic-nucleotide 2-phosphodiesterase/5-nucleotidase/3-nucleotidase protein expression in Staphylococcus aureus measured after 2 hrs by LC-MS/MS analysis; assay type: functional; in short: as §2
Staphylococcus aureus [4] = assay: Downregulation of protein EssC expression in Staphylococcus aureus measured after 2 hrs by LC-MS/MS analysis; assay type: functional; in short: as §2
Staphylococcus aureus [5] = assay: Antibacterial activity against vancomycin-resistant Staphylococcus aureus 9 assessed as inhibition of bacterial growth incubated for 18 to 20 hrs by broth microdilution method; assay type: functional; settings: time 18-20 hrs
In short: (§3)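 Broth microdilution per CLSI. Inoculum was set to 0.5 McFarland and diluted in CAMHB to about 5×10^5 CFU/mL. Serial dilutions of agent were incubated aerobically at 37 °C for 18–20 h. MIC was read visually as the lowest concentration with complete growth inhibition.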

Staphylococcus aureus [6] = assay: Downregulation of carboxylesterase protein expression in Staphylococcus aureus measured after 2 hrs by LC-MS/MS analysis; assay type: functional; in short: as §1
Staphylococcus aureus [7] = assay: Downregulation of IlvA protein expression in Staphylococcus aureus assessed as log2 of fold change in protein level measured after 2 hrs by LC-MS/MS analysis relative to control; assay type: functional; in short: as §1
Staphylococcus aureus [8] = assay: Downregulation of LukD protein expression in Staphylococcus aureus assessed as log2 of fold change in protein level measured after 2 hrs by LC-MS/MS analysis relative to control; assay type: functional; in short: as §1
Staphylococcus aureus [9] = assay: Antibacterial activity against methicillin-resistant Staphylococcus aureus NRS384 assessed as inhibition of bacterial growth incubated for 18 to 20 hrs by broth microdilution method; assay type: functional; settings: time 18-20 hrs; in short: as §3
Staphylococcus aureus [10] = assay: Downregulation of Nuc protein expression in Staphylococcus aureus assessed as log2 of fold change in protein level measured after 2 hrs by LC-MS/MS analysis relative to control; assay type: functional; in short: as §1
Staphylococcus aureus [11] = assay: Upregulation of haptoglobin-binding heme uptake protein HarA expression in Staphylococcus aureus measured after 2 hrs by LC-MS/MS analysis; assay type: functional; in short: as §2
Staphylococcus aureus [12] = assay: Downregulation of CarB protein expression in Staphylococcus aureus assessed as log2 of fold change in protein level measured after 2 hrs by LC-MS/MS analysis relative to control; assay type: functional; in short: as §1
Staphylococcus aureus [13] = assay: Inhibition of Glc2-DAG in Staphylococcus aureus ATCC 25923 assessed as reduction in alpha-naphthol at 0.25 to 2 ug/ml measured after 5 hrs by thin layer chromatography; settings: dose 0.25-2 µg/ml
In short: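 Cells were normalized to OD600 0.9 and washed in 0.1 M sodium acetate pH 4.7. Lipids were Bligh-Dyer extracted and dried under nitrogen, then run on TLC with α-naphthol/sulfuric acid staining. The stained band was identified as Glc2-DAG by MALDI-TOF.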

Staphylococcus aureus [14] = assay: Downregulation of 50S rRNA methyltransferase protein expression in Staphylococcus aureus measured after 2 hrs by LC-MS/MS analysis; assay type: functional; in short: as §1
Staphylococcus aureus [15] = assay: Upregulation of 30S ribosomal protein S20 expression in Staphylococcus aureus measured after 2 hrs by LC-MS/MS analysis; assay type: functional; in short: as §2
Staphylococcus aureus [16] = assay: Downregulation of CDP-diacylglycerol-glycerol-3-phosphate-3-phosphatidyltransferase protein expression in Staphylococcus aureus measured after 2 hrs by LC-MS/MS analysis; assay type: functional; in short: as §1
HaCaT = assay: Cytotoxicity against human HaCaT cells assessed as reduction in cell viability measured upto 64 ug/ml incubated for 2 hrs by MTS assay; assay type: toxicity, cell-based; settings: dose < 64 µg/ml
In short: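 Human keratinocytes exposed to compound at 16, 32, 64 and 128 μg/mL in sextuplicate for 2 hours at 37 °C with 5% CO2. DMSO served as the baseline control. MTS reagent added, then 3 h further incubation, and absorbance read at OD490.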

Staphylococcus aureus [17] = assay: Upregulation of DefA protein expression in Staphylococcus aureus assessed as log2 of fold change in protein level measured after 2 hrs by LC-MS/MS analysis relative to control; assay type: functional; in short: as §2
Streptococcus pneumoniae = assay: Antibacterial activity against cephalosporin-resistant Streptococcus pneumoniae ATCC 51916 assessed as inhibition of bacterial growth incubated for 18 to 20 hrs by broth microdilution method; assay type: functional; settings: time 18-20 hrs
In short: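 Broth microdilution per CLSI. S. pneumoniae was diluted to about 5×10^5 CFU/mL in TSB and incubated with serial dilutions of agent at 37 °C for 18–20 h under 5% CO2. MIC was read visually as the lowest concentration completely inhibiting growth.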

Staphylococcus aureus [18] = assay: Antibacterial activity against methicillin-resistant Staphylococcus aureus NRS119 assessed as inhibition of bacterial growth incubated for 18 to 20 hrs by broth microdilution method; assay type: functional; settings: time 18-20 hrs; in short: as §3
Staphylococcus aureus [19] = assay: Upregulation of siderophore biosynthesis protein SbnF in Staphylococcus aureus measured after 2 hrs by LC-MS/MS analysis; assay type: functional; in short: as §2
Staphylococcus aureus [20] = assay: Antibacterial activity against vancomycin-resistant Staphylococcus aureus 12 assessed as inhibition of bacterial growth incubated for 18 to 20 hrs by broth microdilution method; assay type: functional; settings: time 18-20 hrs; in short: as §3
Staphylococcus aureus [21] = assay: Downregulation of peptidase protein expression in Staphylococcus aureus measured after 2 hrs by LC-MS/MS analysis; assay type: functional; in short: as §2
Staphylococcus aureus [22] = assay: Downregulation of DNA recombination protein RecF expression in Staphylococcus aureus measured after 2 hrs by LC-MS/MS analysis; assay type: functional; in short: as §1
Staphylococcus aureus [23] = assay: Antibacterial activity against Staphylococcus aureus ATCC 25923 assessed as inhibition of bacterial growth incubated for 18 to 20 hrs by broth microdilution method; assay type: functional; settings: time 18-20 hrs
In short: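 Broth microdilution per CLSI. Inoculum at 0.5 McFarland, diluted in cation-adjusted Mueller Hinton broth to about 5 × 10^5 CFU/mL. Serial compound dilutions incubated aerobically at 37° C for 18–20 hours. MIC taken as the lowest concentration completely inhibiting visible growth.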

Mus musculus = assay: Acceleration of wound healing in methicillin-resistant Staphylococcus aureus USA300 infected in Balb/c mouse model assessed as reduction in pro-inflammatory cytokines level in skin wounds administered topically twice daily 2 days post infection and measured after 5 days post compound treatment; assay type: functional, organism-based; settings: time 5.0 day
In short: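 Mice had two 6-mm dorsal excisional wounds, each infected with 20 μL of 4.2×10^9 CFU/mL MRSA USA300 and covered with Tegaderm. Treatment began 2 days after infection (n=5 per group): 2% compound in petroleum jelly applied topically twice daily for 5 days. Right-wound homogenates in PBS were centrifuged, supernatants pooled per group, and protein normalised by BCA. Cytokines were measured by mouse cytokine array (pg/mL).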

Compound: CC1CC(C)CN(S(=O)(=O)c2ccc(C(=O)Nc3nnc(-c4ccc(C(F)(F)F)cc4)o3)cc2)C1 (stereo unspecified)
- log2FC (Staphylococcus aureus [1]): -2
- Activity (Staphylococcus aureus [2]): Active
- Activity (Staphylococcus aureus [3]): Active
- Activity (Staphylococcus aureus [4]): Active
- MIC (Staphylococcus aureus [5]): 0.25 µg/mL (≈ 0.492 µM)
- Activity (Staphylococcus aureus [6]): Active
- log2FC (Staphylococcus aureus [7]): -2
- log2FC (Staphylococcus aureus [8]): -2
- MIC (Staphylococcus aureus [9]): 0.25 µg/mL (≈ 0.492 µM)
- log2FC (Staphylococcus aureus [10]): -5.1
- Activity (Staphylococcus aureus [11]): Active
- log2FC (Staphylococcus aureus [12]): -2
- inhibition (Staphylococcus aureus [13]): Active
- Activity (Staphylococcus aureus [14]): Active
- Activity (Staphylococcus aureus [15]): Active
- Activity (Staphylococcus aureus [16]): Active
- Activity (HaCaT): Non-Toxic
- log2FC (Staphylococcus aureus [17]): 2
- MIC (Streptococcus pneumoniae): 0.06 µg/mL (≈ 0.118 µM)
- MIC (Staphylococcus aureus [18]): 0.25 µg/mL (≈ 0.492 µM)
- Activity (Staphylococcus aureus [19]): Active
- MIC (Staphylococcus aureus [20]): 0.25 µg/mL (≈ 0.492 µM)
- Activity (Staphylococcus aureus [21]): Active
- Activity (Staphylococcus aureus [22]): Active
- MIC (Staphylococcus aureus [23]): 0.25 µg/mL (≈ 0.492 µM)
- Activity (Mus musculus): Active
